From ChEMBL document CHEMBL2069216, “Discovery of novel 2-aminopyridine-3-carboxamides as c-Met kinase inhibitors” (Bioorg Med Chem, 2012)
Calls of active or inactive are those of the source. The calls are words filed in the database; no cut-off is given here.

Columns and labels:
[1] = target: T1, Hepatocyte growth factor receptor (Homo sapiens, UniProt P08581); assay: Inhibition of c-Met at 10 uM incubated for 60 mins by spectrophotometry
Summary of the method: (§1)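 Compounds in 1% DMSO; reaction started by adding purified kinase, 60 min at 37 °C. PY99 antibody, then HRP anti-mouse IgG; o-phenylenediamine/H2O2 read at 490 nm. Inhibition % = [1-(A490/A490 control)]×100; IC50 from inhibition curves.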

[2] = target: T1, Hepatocyte growth factor receptor; assay: Inhibition of c-Met incubated for 60 mins at spectrophotometry
[3] = Antiproliferative activity against human EBC1 cells expressing elevated levels of constitutively active c-Met after 72 hrs by SRB assay; assay type: functional, cell-based; details: EBC-1, 72 h
Summary of the method: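 Cells seeded in 96-well plates, exposed the next day to a range of compound concentrations and cultured 72 h. Fixed with cold 10% TCA at 4 °C for 1 h, stained with 0.4% SRB in 1% acetic acid at room temperature, washed with 1% acetic acid, dye solubilized in 10 mM Tris base. OD read at 515 nm.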

[4] = target: T1, Hepatocyte growth factor receptor; assay: Inhibition of c-Met phosphorylation in human EBC1 cells incubated for 4 hrs by Western blot; assay type: cell-based
Summary of the method: (§2)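 EBC-1 cells grown to exponential phase and treated with compound for 4 h at 37 °C. Lysed in 1× SDS sample buffer, resolved on 10% SDS-PAGE, transferred to nitrocellulose. Probed for phospho-c-Met/c-Met, phospho-ERK1/2/ERK1/2, phospho-AKT/AKT and GAPDH, then HRP anti-rabbit or anti-mouse IgG.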

[5] = target: T1, Hepatocyte growth factor receptor; assay: Inhibition of c-Met-mediated ERK1/2 phosphorylation in human EBC1 cells at 0.1 to 10 uM incubated for 4 hrs by Western blot; assay type: cell-based; summary of the method: as §2
[6] = target: T1, Hepatocyte growth factor receptor; assay: Inhibition of c-Met-mediated AKT phosphorylation in human EBC1 cells at 0.1 to 10 uM incubated for 4 hrs by Western blot; assay type: cell-based; summary of the method: as §2
[7] = target: Macrophage-stimulating protein receptor (Homo sapiens, UniProt Q04912); assay: Inhibition of Ron; summary of the method: as §1
[8] = target: T2, Tyrosine-protein kinase Mer (Homo sapiens, UniProt Q12866); assay: Inhibition of Mer; summary of the method: as §1
T2 sequence (Q12866 whole entry): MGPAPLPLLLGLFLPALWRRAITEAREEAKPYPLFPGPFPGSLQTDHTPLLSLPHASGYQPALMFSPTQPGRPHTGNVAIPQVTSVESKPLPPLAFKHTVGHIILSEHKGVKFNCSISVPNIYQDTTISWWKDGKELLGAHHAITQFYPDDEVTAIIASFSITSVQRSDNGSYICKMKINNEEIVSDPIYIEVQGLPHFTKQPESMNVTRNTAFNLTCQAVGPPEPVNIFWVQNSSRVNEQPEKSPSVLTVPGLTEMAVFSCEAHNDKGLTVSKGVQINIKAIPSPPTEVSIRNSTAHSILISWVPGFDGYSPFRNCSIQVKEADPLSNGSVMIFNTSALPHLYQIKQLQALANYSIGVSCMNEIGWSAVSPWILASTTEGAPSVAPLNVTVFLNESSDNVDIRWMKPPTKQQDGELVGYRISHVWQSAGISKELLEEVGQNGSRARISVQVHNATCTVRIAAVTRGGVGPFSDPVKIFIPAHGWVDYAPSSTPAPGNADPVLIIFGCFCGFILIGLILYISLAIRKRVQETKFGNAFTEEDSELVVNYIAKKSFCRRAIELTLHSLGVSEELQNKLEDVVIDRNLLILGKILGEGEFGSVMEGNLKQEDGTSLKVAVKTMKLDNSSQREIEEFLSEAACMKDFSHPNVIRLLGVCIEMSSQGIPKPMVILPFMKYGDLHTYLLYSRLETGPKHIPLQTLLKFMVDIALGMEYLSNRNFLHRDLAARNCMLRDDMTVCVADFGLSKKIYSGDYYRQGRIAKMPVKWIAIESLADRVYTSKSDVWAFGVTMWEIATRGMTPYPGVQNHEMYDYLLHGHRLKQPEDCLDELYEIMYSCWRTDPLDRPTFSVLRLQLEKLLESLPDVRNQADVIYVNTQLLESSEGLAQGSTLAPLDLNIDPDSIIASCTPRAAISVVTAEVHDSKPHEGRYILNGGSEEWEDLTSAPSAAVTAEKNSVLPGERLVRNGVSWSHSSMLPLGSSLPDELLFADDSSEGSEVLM

[9] = target: T3, Tyrosine-protein kinase receptor TYRO3 (Homo sapiens, UniProt Q06418); assay: Inhibition of TYRO3; summary of the method: as §1
T3 sequence (Q06418 whole entry): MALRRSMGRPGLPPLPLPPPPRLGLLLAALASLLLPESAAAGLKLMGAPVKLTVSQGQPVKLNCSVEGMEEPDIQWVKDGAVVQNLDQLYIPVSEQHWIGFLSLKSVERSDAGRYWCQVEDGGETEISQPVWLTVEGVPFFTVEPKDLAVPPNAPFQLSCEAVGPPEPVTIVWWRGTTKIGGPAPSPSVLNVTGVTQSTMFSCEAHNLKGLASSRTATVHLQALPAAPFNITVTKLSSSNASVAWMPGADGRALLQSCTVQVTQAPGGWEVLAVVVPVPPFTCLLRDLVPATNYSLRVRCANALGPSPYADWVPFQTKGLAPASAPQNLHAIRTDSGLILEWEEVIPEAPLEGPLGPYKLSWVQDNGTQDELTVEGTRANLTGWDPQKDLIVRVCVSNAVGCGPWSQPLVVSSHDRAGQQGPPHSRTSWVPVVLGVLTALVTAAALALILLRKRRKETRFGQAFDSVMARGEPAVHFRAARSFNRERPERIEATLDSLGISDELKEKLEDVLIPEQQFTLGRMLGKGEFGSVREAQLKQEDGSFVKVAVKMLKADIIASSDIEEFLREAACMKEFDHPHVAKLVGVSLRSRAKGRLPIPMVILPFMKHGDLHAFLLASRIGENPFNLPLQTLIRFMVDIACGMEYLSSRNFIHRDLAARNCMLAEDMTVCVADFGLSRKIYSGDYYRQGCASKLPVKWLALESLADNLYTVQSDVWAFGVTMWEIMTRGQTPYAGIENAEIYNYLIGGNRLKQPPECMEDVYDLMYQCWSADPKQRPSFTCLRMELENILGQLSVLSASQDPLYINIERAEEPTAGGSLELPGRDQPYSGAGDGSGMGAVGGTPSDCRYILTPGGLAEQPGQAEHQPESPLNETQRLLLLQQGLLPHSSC

[10] = target: T4, Tyrosine-protein kinase receptor UFO (Homo sapiens, UniProt P30530); assay: Inhibition of Axl; summary of the method: as §1
T4 sequence (P30530 whole entry): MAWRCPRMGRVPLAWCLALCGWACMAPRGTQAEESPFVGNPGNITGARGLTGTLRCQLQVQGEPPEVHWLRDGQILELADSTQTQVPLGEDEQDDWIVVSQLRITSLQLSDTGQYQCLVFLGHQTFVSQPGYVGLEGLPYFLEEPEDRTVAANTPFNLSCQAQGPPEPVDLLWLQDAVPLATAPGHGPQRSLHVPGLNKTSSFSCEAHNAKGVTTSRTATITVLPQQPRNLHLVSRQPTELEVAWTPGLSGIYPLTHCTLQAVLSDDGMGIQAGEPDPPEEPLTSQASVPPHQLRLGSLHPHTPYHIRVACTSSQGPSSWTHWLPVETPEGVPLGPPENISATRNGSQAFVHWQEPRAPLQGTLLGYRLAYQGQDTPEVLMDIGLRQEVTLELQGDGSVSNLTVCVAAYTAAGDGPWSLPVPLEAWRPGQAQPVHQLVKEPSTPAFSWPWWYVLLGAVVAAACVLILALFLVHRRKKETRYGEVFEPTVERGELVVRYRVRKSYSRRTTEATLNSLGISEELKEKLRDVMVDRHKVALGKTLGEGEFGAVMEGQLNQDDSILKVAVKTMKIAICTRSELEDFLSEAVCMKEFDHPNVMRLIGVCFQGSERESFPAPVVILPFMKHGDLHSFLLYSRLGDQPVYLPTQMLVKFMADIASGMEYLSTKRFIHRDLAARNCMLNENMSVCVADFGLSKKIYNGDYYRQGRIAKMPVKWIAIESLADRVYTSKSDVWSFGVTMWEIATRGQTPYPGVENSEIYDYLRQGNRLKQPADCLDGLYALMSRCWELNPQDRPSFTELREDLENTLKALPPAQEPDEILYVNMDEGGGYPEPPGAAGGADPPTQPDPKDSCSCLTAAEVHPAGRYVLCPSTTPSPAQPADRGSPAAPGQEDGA

[11] = target: Vascular endothelial growth factor receptor 2 (Homo sapiens, UniProt P35968); assay: Inhibition of KDR; summary of the method: as §1
[12] = target: Epidermal growth factor receptor (Homo sapiens, UniProt P00533); assay: Inhibition of EGFR; summary of the method: as §1
[13] = target: Fibroblast growth factor receptor 1 (Homo sapiens, UniProt P11362); assay: Inhibition of FGFR1; summary of the method: as §1
Chain of Fibroblast growth factor receptor 1 (P11362 whole entry): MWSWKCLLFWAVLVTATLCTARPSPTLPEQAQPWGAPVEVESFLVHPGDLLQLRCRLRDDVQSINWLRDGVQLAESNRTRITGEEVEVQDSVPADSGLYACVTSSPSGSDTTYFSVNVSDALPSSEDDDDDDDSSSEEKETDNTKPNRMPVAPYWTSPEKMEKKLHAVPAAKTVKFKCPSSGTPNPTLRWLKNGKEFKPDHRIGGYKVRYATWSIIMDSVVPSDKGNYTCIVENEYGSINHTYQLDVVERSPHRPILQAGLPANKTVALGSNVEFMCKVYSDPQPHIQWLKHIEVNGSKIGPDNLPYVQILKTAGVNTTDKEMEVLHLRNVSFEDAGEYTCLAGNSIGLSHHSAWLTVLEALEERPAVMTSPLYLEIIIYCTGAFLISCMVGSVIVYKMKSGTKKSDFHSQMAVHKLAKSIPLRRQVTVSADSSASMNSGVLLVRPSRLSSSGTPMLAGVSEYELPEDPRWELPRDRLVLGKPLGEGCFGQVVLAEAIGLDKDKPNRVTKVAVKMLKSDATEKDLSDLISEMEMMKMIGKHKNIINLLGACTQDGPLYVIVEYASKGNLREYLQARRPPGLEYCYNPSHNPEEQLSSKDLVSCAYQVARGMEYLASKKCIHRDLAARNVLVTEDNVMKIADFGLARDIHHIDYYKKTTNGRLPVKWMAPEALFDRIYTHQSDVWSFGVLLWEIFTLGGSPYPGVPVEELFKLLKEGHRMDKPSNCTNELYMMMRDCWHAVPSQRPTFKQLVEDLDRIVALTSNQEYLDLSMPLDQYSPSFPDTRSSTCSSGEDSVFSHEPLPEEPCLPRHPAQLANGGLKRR

[14] = target: Platelet-derived growth factor receptor (Homo sapiens, UniProt P09619+P16234); assay: Inhibition of PDGFR; assay type: protein-complex assay; summary of the method: as §1
[15] = target: Vascular endothelial growth factor receptor 1 (Homo sapiens, UniProt P17948); assay: Inhibition of FLT1; summary of the method: as §1
[16] = target: Tyrosine-protein kinase ABL1 (Homo sapiens, UniProt P00519); assay: Inhibition of ABL; summary of the method: as §1
Chain of Tyrosine-protein kinase ABL1 (P00519 whole entry): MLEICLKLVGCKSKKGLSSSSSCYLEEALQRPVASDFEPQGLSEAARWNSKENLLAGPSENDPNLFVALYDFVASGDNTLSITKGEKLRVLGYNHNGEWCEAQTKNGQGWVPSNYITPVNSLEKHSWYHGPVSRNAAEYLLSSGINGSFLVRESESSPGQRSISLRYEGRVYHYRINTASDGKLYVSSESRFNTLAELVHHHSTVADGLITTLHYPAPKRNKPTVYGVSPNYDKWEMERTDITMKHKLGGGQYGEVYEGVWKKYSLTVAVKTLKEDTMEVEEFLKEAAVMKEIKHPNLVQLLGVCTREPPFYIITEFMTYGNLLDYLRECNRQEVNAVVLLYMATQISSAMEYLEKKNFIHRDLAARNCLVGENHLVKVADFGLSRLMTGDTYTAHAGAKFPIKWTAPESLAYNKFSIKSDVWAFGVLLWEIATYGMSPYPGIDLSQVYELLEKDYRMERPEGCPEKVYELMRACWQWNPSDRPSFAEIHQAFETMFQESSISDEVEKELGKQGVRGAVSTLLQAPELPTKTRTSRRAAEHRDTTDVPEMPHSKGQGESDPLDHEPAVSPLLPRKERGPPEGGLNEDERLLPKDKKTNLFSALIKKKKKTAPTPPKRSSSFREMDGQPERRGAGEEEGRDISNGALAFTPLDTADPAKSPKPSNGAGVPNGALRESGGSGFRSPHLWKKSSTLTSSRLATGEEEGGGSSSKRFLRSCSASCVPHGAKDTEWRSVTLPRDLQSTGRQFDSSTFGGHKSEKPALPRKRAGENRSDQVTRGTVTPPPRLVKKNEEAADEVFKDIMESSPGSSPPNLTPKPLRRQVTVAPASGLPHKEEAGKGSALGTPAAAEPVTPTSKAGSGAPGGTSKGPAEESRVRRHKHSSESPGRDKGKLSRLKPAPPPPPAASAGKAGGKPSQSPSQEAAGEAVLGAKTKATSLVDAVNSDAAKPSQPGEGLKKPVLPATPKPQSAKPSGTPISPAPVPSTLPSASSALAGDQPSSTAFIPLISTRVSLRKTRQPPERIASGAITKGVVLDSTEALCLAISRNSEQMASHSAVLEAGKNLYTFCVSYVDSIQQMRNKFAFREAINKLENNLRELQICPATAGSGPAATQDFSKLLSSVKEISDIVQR

[17] = target: Ephrin type-A receptor 2 (Homo sapiens, UniProt P29317); assay: Inhibition of EPHA2; summary of the method: as §1
[18] = target: Receptor tyrosine-protein kinase erbB-2 (Homo sapiens, UniProt P04626); assay: Inhibition of ERBB2; summary of the method: as §1
Chain of Receptor tyrosine-protein kinase erbB-2 (P04626 whole entry): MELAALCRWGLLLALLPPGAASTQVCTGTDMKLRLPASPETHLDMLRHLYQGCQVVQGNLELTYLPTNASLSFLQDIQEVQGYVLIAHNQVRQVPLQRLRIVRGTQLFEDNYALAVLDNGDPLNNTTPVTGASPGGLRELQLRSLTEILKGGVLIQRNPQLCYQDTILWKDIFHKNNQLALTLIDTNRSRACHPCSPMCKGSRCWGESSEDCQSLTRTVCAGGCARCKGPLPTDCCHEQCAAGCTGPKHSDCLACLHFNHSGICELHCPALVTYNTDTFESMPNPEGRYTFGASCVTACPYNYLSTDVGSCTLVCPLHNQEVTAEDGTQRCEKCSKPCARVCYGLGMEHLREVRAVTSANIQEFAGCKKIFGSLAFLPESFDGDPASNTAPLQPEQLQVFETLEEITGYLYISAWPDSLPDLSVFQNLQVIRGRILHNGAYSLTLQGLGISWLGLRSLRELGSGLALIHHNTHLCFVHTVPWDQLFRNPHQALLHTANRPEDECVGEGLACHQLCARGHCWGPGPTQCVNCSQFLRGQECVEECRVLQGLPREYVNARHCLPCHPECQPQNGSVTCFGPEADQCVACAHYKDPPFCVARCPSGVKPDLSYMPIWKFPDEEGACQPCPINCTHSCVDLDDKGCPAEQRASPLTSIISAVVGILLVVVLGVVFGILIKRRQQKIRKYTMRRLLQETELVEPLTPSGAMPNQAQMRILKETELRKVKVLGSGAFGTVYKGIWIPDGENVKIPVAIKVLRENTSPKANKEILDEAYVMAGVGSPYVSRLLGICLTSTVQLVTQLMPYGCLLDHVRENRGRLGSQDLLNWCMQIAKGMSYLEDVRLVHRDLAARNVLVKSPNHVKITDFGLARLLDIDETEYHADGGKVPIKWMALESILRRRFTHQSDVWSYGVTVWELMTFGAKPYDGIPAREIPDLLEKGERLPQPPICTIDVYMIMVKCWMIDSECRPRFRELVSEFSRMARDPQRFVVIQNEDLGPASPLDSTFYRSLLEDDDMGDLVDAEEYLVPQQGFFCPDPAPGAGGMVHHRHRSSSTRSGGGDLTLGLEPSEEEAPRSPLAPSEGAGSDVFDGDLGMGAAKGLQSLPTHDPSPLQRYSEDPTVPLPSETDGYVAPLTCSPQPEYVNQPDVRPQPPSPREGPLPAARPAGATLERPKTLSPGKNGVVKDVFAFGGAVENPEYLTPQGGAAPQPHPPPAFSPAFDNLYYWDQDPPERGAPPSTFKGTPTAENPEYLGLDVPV

[19] = target: Receptor tyrosine-protein kinase erbB-4 (Homo sapiens, UniProt Q15303); assay: Inhibition of ERBB4; summary of the method: as §1
[20] = target: T1, Hepatocyte growth factor receptor; assay: Inhibition of c-Met at 1 uM incubated for 60 mins by spectrophotometry; summary of the method: as §1

T1 sequence (P08581 whole entry): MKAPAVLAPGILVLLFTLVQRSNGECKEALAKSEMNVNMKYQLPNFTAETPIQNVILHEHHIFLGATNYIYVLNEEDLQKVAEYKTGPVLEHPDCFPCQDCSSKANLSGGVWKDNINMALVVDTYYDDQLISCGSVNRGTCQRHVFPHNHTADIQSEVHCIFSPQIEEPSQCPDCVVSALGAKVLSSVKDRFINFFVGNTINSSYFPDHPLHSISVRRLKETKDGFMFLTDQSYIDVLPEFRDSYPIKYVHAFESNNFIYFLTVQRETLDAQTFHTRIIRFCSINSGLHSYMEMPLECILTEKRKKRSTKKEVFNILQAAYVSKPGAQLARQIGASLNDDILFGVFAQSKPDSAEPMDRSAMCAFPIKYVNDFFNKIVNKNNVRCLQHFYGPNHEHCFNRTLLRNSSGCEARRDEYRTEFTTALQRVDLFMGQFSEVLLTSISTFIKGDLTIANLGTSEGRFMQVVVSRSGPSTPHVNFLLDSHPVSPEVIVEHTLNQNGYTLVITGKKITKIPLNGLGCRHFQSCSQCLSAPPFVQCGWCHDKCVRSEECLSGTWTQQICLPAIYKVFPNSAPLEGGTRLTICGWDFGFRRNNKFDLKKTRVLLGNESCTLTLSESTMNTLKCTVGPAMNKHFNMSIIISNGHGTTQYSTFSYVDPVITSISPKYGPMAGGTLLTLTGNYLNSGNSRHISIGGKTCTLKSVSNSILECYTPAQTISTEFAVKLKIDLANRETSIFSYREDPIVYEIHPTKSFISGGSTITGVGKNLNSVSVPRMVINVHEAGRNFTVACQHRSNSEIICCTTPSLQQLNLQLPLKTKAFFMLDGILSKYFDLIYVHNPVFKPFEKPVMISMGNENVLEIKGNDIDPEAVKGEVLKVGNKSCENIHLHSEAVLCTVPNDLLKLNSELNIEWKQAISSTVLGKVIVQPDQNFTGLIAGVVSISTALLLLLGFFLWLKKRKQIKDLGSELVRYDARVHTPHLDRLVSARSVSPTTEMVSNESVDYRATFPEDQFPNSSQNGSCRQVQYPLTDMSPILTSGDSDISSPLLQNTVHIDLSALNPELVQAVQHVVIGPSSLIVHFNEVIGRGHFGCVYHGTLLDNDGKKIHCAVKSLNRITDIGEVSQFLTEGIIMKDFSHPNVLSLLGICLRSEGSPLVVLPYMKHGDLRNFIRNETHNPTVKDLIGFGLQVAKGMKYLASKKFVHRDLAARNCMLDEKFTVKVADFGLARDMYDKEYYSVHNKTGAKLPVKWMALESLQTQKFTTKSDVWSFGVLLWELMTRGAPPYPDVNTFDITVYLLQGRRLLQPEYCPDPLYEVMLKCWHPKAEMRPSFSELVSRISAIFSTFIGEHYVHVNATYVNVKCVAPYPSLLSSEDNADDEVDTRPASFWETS

## CC(c1c(Cl)ccc(F)c1Cl)n1cnc2ncc(-c3cnn(C4CCNCC4)c3)cc2c1=O (stereo not given)
[1]
  inhibition: 34.1%

## CC(NC(=O)c1cc(-c2cnn(C3CCOCC3)c2)cnc1N)c1c(Cl)ccc(F)c1Cl (racemic)
[2]
  IC50: 0.099 µM
[3]
  IC50: 3.49 µM

## C[C@H](NC(=O)c1cc(-c2cnn(C3CCOCC3)c2)cnc1N)c1c(Cl)ccc(F)c1Cl
[2]
  IC50: 0.022 µM
[3]
  IC50: 1.22 µM
[4]
  inhibition: Dose-dependent effect
[5]
  inhibition: Active
[6]
  inhibition: Active
[7]
  IC50: 8.26 µM
[8]
  IC50: > 10 µM
[9]
  IC50: > 10 µM
[10]
  IC50: > 10 µM
[11]
  IC50: > 10 µM
[12]
  IC50: > 10 µM
[13]
  IC50: 3.48 µM
[14]
  IC50: > 10 µM
[15]
  IC50: 8.16 µM
[16]
  IC50: 4.99 µM
[17]
  IC50: 6.18 µM
[18]
  IC50: > 10 µM
[19]
  IC50: > 10 µM

## CC(NC(=O)c1cc(-c2cnn(C)c2)cnc1N)c1c(Cl)ccc(F)c1Cl (stereo not given)
[3]
  IC50: > 50 µM

## Cn1cc(-c2cnc(N)c(C(=O)NCc3cc(F)ccc3F)c2)cn1
[3]
  IC50: 15 µM

## CC(c1c(Cl)ccc(F)c1Cl)n1cnc2ncc(-c3cnn(C4CCN(C(=O)OC(C)(C)C)CC4)c3)cc2c1=O (stereo not given)
[1]
  inhibition: 28.9%

## CC(NC(=O)c1cc(-c2cnn(C3CCNCC3)c2)cnc1N)c1c(Cl)ccc(F)c1Cl (stereo not given)
[3]
  IC50: 1.46 µM

## Cn1cc(-c2cnc(N)c(C(=O)NCc3c(F)ccc(F)c3Cl)c2)cn1
[3]
  IC50: 6.9 µM

## CC(NC(=O)c1cc(-c2ccc(OCC(=O)N3CCOCC3)cc2)cnc1N)c1c(Cl)ccc(F)c1Cl (stereo not given)
[3]
  IC50: 6.05 µM

## Cn1cc(-c2cnc(N)c(C(=O)NCc3c(F)ccc(Cl)c3Cl)c2)cn1
[3]
  IC50: 12.7 µM

## CN(Cc1c(F)ccc(F)c1Cl)C(=O)c1cc(-c2cnn(C)c2)cnc1N
[20]
  inhibition: 18.1%

## C[C@@H](Oc1cc(-c2cnn(C3CCNCC3)c2)cnc1N)c1c(Cl)ccc(F)c1Cl [CRIZOTINIB]
[3]
  IC50: 0.053 µM

## C[C@@H](NC(=O)c1cc(-c2cnn(C3CCOCC3)c2)cnc1N)c1c(Cl)ccc(F)c1Cl
[20]
  inhibition: 27.6%

## CN(Cc1c(F)ccc(Cl)c1Cl)C(=O)c1cc(-c2cnn(C)c2)cnc1N
[20]
  inhibition: 13.1%

## Cn1cc(-c2cnc(N)c(C(=O)NCc3ccc(F)c(F)c3)c2)cn1
[3]
  IC50: 14.6 µM

## CC(NC(=O)c1cc(-c2ccc3c(c2)CC(=O)N3)cnc1N)c1c(Cl)ccc(F)c1Cl (stereo not given)
[3]
  IC50: 17.8 µM

## CN(Cc1c(F)ccc(Cl)c1F)C(=O)c1cc(-c2cnn(C)c2)cnc1N
[20]
  inhibition: 10.9%
